According to the M2OR odorant receptor database:

Experiments:
Conditions in all cases: stereoisomer not certain
O2AK2 S99N = test system: O2AK2 S99N
Method in brief: (§1)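 Values were gathered from published papers (main text and supplementary material), with extra details requested from the original authors when needed, and checked for typos and inconsistencies. Each receptor–molecule pair is called responsive (active) if the original authors judged the measured signal statistically different from baseline, and non-responsive (inactive) otherwise. Assay methods varied by source, often transient mammalian cell-line luciferase assays. Recorded details include cell line, G-protein, co-transfected protein and tags.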

O2T11 = test system: O2T11
Sequence of O2T11 (as listed by the source): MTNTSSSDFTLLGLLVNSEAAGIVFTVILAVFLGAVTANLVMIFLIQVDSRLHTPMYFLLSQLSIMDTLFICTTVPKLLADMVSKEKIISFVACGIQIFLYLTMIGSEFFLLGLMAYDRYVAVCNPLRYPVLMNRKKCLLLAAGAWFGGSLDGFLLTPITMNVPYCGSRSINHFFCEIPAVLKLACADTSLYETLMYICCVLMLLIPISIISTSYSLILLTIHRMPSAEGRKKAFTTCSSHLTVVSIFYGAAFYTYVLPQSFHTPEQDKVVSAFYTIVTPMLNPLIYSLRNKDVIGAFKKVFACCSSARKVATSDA
Method in brief: as §1

O2T27 L36V V134D = test system: O2T27 L36V V134D
Method in brief: as §1

O2T29 Q24R = test system: O2T29 Q24R
Sequence of O2T29 Q24R (as listed by the source, stated change not applied): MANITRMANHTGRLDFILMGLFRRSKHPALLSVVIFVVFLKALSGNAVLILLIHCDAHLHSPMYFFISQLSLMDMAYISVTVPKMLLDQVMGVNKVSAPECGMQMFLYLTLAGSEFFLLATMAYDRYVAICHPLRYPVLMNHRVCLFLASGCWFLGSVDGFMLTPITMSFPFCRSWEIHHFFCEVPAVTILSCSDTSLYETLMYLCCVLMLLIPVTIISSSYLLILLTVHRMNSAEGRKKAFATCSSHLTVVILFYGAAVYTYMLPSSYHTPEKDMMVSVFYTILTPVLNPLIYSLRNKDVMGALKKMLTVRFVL
Method in brief: as §1

O2T33 A169V = test system: O2T33 A169V
Sequence of O2T33 A169V (as listed by the source, stated change not applied): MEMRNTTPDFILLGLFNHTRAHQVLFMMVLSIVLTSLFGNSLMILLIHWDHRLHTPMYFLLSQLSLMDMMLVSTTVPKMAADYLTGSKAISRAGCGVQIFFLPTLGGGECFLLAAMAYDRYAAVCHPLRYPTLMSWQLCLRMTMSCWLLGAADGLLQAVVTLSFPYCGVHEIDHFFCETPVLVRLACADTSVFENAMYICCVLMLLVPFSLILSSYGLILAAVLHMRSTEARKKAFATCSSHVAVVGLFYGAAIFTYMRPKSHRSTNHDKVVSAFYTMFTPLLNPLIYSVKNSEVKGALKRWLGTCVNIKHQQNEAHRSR
Method in brief: as §1

O2T33 G297E I309L = test system: O2T33 G297E I309L
Method in brief: as §1

O2T34 Q6P R267P = test system: O2T34 Q6P R267P
Method in brief: as §1

O2T34 R267P = test system: O2T34 R267P
Sequence of O2T34 R267P (as listed by the source, stated change not applied): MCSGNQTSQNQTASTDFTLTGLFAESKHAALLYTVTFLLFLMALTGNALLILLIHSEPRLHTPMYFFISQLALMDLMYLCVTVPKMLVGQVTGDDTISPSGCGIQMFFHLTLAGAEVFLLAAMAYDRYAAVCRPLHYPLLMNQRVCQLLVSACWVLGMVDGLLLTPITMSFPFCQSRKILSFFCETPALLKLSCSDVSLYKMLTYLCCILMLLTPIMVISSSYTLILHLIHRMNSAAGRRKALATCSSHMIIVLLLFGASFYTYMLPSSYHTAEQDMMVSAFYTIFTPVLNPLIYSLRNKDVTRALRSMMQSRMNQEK
Method in brief: as §1

O4A47 = test system: O4A47
Sequence of O4A47 (as listed by the source): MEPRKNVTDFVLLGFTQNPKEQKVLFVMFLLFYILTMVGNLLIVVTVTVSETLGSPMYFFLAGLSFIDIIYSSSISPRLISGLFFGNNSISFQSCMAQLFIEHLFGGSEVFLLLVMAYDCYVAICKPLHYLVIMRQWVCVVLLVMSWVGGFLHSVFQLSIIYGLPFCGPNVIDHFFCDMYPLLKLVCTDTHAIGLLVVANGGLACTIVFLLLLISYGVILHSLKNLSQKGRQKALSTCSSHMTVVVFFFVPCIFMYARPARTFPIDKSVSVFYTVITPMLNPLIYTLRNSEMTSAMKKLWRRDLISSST
Method in brief: as §1

O4C46 S240F C252Y K288R = test system: O4C46 S240F C252Y K288R
Method in brief: as §1

O4F15 A272T = test system: O4F15 A272T
Sequence of O4F15 A272T (as listed by the source, stated change not applied): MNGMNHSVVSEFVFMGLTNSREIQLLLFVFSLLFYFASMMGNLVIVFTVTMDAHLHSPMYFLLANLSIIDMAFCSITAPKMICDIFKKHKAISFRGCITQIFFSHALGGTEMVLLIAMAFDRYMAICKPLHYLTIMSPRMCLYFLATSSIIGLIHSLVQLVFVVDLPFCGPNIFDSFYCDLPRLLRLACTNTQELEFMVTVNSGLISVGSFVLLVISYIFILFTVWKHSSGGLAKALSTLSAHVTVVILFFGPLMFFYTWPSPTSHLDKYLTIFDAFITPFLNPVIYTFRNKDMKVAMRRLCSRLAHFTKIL
Method in brief: as §1

O4F15 S149F = test system: O4F15 S149F
Sequence of O4F15 S149F (as listed by the source, stated change not applied): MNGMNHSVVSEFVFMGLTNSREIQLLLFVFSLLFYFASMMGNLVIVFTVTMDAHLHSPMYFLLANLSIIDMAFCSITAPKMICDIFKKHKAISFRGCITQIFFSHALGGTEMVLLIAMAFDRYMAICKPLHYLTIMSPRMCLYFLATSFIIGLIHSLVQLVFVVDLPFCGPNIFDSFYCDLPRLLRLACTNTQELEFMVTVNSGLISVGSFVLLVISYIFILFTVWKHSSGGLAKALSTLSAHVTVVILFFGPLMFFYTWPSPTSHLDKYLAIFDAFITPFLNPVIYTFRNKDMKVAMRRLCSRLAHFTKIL
Method in brief: as §1

O4F17 [1] = test system: O4F17
Method in brief: as §1
Target sequence in this assay (as listed by the source): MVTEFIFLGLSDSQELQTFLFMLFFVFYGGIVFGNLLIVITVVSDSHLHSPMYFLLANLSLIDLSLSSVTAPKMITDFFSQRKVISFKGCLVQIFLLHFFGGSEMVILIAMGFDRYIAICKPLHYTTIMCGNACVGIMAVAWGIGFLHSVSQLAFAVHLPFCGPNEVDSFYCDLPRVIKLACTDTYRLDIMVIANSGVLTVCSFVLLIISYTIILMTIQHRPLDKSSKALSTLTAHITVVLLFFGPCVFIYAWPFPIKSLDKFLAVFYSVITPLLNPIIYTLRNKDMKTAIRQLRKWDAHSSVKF

O4F17 [2] = test system: O4F17; remark: listed apart in the source
Method in brief: as §1
Target sequence in this assay (as listed by the source): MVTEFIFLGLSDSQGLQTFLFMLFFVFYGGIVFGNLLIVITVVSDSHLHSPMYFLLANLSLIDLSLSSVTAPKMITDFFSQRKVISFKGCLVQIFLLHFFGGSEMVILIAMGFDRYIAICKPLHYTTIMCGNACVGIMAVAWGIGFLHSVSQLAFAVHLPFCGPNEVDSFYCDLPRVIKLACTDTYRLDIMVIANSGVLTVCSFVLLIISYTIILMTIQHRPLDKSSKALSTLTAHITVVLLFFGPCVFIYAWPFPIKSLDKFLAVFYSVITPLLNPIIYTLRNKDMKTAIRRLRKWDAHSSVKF

O4F21 F44L = test system: O4F21 F44L
Sequence of O4F21 F44L (as listed by the source, stated change not applied): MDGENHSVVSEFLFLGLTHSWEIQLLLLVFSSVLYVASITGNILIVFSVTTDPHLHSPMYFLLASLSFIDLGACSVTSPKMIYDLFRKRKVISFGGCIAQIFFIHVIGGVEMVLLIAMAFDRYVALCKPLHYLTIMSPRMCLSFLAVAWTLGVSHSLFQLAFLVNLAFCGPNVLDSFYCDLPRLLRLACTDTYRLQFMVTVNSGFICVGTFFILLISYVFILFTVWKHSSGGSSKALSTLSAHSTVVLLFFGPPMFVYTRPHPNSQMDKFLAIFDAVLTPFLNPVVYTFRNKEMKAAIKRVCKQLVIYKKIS
Method in brief: as §1

O51A7 E8D = test system: O51A7 E8D
Sequence of O51A7 E8D (as listed by the source): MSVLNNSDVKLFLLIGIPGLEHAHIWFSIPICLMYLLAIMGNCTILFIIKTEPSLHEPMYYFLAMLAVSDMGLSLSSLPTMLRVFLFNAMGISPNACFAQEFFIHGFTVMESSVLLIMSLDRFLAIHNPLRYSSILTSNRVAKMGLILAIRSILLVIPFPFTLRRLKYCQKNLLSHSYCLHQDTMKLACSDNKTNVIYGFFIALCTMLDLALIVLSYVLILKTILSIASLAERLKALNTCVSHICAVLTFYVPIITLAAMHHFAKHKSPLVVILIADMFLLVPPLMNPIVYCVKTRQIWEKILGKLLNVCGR
Method in brief: as §1

O51B2 C120R C209S P283S = test system: O51B2 C120R C209S P283S
Method in brief: as §1

O51B4 M147T = test system: O51B4 M147T
Sequence of O51B4 M147T (as listed by the source, stated change not applied): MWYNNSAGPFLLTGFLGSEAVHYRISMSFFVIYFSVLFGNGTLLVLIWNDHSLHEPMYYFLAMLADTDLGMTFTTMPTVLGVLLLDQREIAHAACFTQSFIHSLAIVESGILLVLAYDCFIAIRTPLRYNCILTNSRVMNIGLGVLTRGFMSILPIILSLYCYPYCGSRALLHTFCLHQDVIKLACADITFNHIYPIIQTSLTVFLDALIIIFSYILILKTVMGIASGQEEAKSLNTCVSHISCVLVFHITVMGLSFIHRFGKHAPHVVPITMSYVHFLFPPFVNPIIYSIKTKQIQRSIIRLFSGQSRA
Method in brief: as §1

O51B4 = test system: O51B4
Sequence of O51B4 (as listed by the source): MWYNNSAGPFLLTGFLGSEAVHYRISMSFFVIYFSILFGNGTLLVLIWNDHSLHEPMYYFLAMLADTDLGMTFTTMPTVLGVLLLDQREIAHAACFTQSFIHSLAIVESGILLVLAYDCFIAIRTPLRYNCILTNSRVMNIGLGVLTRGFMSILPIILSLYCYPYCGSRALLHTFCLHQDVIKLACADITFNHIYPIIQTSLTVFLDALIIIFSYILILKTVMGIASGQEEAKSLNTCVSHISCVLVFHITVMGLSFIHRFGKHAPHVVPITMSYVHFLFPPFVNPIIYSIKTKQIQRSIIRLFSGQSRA
Method in brief: as §1

O51B5 G5S I102T P160L = test system: O51B5 G5S I102T P160L
Method in brief: as §1

Measured: odorant receptor agonist call

Sequence of O2AK2 S99N (as listed by the source, stated change not applied): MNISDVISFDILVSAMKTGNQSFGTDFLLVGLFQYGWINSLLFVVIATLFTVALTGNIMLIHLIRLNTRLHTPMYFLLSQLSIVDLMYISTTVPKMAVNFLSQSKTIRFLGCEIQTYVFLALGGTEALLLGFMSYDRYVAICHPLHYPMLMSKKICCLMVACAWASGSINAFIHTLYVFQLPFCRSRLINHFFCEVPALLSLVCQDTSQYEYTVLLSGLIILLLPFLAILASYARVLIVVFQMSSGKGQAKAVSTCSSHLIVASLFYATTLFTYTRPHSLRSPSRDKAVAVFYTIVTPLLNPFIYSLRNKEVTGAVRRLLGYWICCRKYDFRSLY

C=CCOC(=O)Cc1ccccc1
inactive: O2AK2 S99N | O2T11 | O2T27 L36V V134D | O2T29 Q24R | O2T33 A169V | O2T33 G297E I309L | O2T34 Q6P R267P | O2T34 R267P | O4A47 | O4C46 S240F C252Y K288R | O4F15 A272T | O4F15 S149F | O4F17 [1] | O4F17 [2] | O4F21 F44L | O51A7 E8D | O51B2 C120R C209S P283S | O51B4 M147T | O51B4 | O51B5 G5S I102T P160L
